Screens as filed in PubChem.
SENP8 block-1: blocks human SENP8 cleavage of Nedd8 substrate; Q96LD8; recombinant SENP8, Nedd8 substrate fluorescence; inhibition, % at 20 µM; hit rate 0.64% among 360,000; in the data active = inhibition mostly above about 40%, no sharp cut-off; inactive = mostly below about 27%
UBC13 inh: human UBC13 polyubiquitination inhibition; UBC13 polyubiquitin chain formation, TR-FRET; hit rate 0.47% among 330,000; inhibition, % at 20 µM; P61088; in the data active = inhibition above about 45%, passing the limit was not always enough
Target sequence (P61088 whole entry, looked up): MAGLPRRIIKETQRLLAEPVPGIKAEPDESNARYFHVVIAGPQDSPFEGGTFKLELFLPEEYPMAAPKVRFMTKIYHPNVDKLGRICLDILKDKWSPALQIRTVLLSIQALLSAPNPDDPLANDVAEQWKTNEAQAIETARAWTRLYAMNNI
SENP8 block-2: SENP8 protease inhibition. purified SENP8, Z-RLRGG-aminoluciferin cleavage, luminescence. hit rate 1.2% among 330,000. inhibition, % at 10 µM. AID 2540; in the data active = inhibition above about 50%
Apaf-1 inh: inhibitors of human Apaf-1 apoptosome | O14727 | reconstituted apoptosome caspase-3 activity, DEVD-Rh110 fluorescence | inhibition, % at 20 µM | hit rate 0.71% among 330,000 | AID 489030; active = inhibition of at least 40% at 20 µM
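detection = Rh110 fluorescence intensity | test system = biochemical Apaf-1 apoptosome reconstitution | also added = cytochrome c and DEVD-Rh110 substrate | schedule = 30 min plus 50 min, RT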
SENP6 inh: blocks the human protease SENP6 | hit rate 1.8% among 330,000 | Q9GZR1 | inhibition, % at 10 µM | AID 2599 | Recombinant SENP6 catalytic domain, aminoluciferin luminescence;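 active = inhibition above about 50% at the single tested dose, limit read from the data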
SENP7 inh: inhibitors of human SENP7 protease | hit rate 1.5% among 330,000 | inhibition, % at 5 µM | Q9BQF6 | recombinant SENP7, Z-RLRGG-aminoluciferin luminescence, 40 min;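 active = inhibition above about 50% at the single test dose, limit read from the data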
Target sequence (Q9BQF6 706-1050 limits assumed): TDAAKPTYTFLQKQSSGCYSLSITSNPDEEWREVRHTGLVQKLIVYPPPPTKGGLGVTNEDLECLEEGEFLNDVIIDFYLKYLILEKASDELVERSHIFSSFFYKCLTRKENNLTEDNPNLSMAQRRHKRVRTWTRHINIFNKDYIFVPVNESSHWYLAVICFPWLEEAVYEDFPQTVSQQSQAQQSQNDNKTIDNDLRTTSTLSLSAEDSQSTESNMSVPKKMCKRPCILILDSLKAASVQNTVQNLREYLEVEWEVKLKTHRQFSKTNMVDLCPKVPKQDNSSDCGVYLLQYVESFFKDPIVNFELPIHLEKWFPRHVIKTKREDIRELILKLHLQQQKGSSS
Numbers stand for hits; - = inactive; . = not tested or not shown. Rows were chosen to be rich in hits. Some 3% of all compounds tested hit in one or more screens of this group.

SMILES	SENP8 block-1	UBC13 inh	SENP8 block-2	Apaf-1 inh	SENP6 inh	SENP7 inh
CCCCN(C)S(=O)(=O)c1ccc(C(=O)N(CCN(C)C)c2nc3ccc(C)cc3s2)cc1	-	-	-	-	-	-
Cc1ccccc1Nc1nc(-c2sc(NC(=O)c3ccc([N+](=O)[O-])cc3)nc2C)cs1	.	-	-	-	-	-
O=C(Nc1cccc2ccccc12)/C(Cl)=C/c1ccccc1	-	-	-	-	-	-
Oc1ccc(N=Nc2ccc3c(c2)OCCO3)c(O)c1	45	-	95	-	95	91
CC1(C(=O)NCc2cccnc2)CCN1C(=O)Cc1cccs1 (stereo not given)	-	.	.	.	.	.
Cc1c(NC(=O)c2cc3ccccc3o2)cccc1-n1cnnn1	-	.	.	.	.	.
CN1C(=O)CCS(=O)(=O)C1c1ccc(Cl)c(Cl)c1 (stereo not given)	-	.	.	.	.	.
C/C(=N\NC(=S)Nc1ccccc1C)c1ccc(O)cc1	-	50	-	-	-	-
Cc1cc(C(=O)COC(=O)c2ccc[nH]c2=O)c(C)n1C1CC1	-	-	-	-	-	-
O=C1C(=Cc2ccccn2)CCc2ccccc21	-	.	.	.	.	.
Cc1ccc(CSc2nnc(SCC(=O)N/N=C/c3ccc(C(=O)O)cc3)s2)cc1	-	-	72	-	92	55
O=C(NC(c1ccccc1)c1ccsc1)C1CCN(CCOc2ccc(Cl)cc2Cl)CC1 (stereo not given)	-	.	.	.	.	.
Cc1ccccc1CN1C(=O)CSCC1(C)C(=O)Nc1ccc2c(c1)OCCO2 (stereo not given)	-	.	.	.	.	.
O=C1c2ccccc2C(=O)N1/N=C/c1ccc(O)c(O)c1O	83.3	.	.	.	.	.
COCCN1C(=O)/C(=C/c2ccc(N3CCCC3)cc2)SC1=S	44	-	-	-	-	-
Cn1c(O)c(N=NC(=O)CNC(=O)c2ccccc2)c2ccccc21	-	-	-	-	-	-
Cc1ccc(S(=O)(=O)N2C[C@H]3C(=O)C[C@@H](c4ccc(Cl)cc4)N(S(=O)(=O)c4ccccc4C)[C@H]3C[C@H]2c2ccc(Cl)cc2)cc1	-	.	.	.	.	.
COC(=O)[C@@]12C[C@@H](CC(=O)NCCCCc3ccccc3)C(=O)N(Cc3ccc4c(c3)OCO4)C1=CCC(C)(C)C2	-	.	.	.	.	.
COc1cc(/C=C2\C(=O)N(c3cccc(C(=O)O)c3)N=C2C)ccc1OCc1ccccc1	-	.	.	.	.	.
O=S(=O)(N=C1C=CC(=NS(=O)(=O)c2ccccc2)c2ccccc21)c1ccccc1	74	.	.	.	.	.
CCCCC(=O)N(C)c1c(C)nc2ccc(C(=O)N(C)CCN(C)C)cn12	-	.	.	.	.	.
OC[C@@H]1CC[C@@H](Cc2ccc(-c3ccccc3)cc2)O1	-	.	.	-	.	63
CCc1ccc(S(=O)(=O)/N=C2\C=CC(=O)c3ccccc32)cc1	.	-	-	55	-	-
COc1cccc2c(N/N=C/c3ccccc3)cc(C)nc12	-	-	-	-	-	-
N#C/C(=N\Nc1ccc(Cl)cc1)C(=O)c1ccccc1	46	-	-	-	-	-
SMILES	SENP8 block-1	UBC13 inh	SENP8 block-2	Apaf-1 inh	SENP6 inh	SENP7 inh
COc1ccc2c(c1OC)C(=O)OC2Nc1nc(-c2cc3cc(Br)ccc3oc2=O)cs1 (stereo not given)	-	-	90.9	-	94.6	90.9
O=C(Nc1cnc2ccccc2c1)c1ccco1	-	-	-	-	70.3	70.4
Oc1c(CN2CCCCC2)cc(Br)c2cccnc12	53	-	-	-	-	-
Cc1ccc2nc(/C(C#N)=C/c3ccccc3C(=O)O)[nH]c2c1	-	-	-	-	-	-
Cc1nc(C(F)(F)F)ccc1C(=O)N1CCC1(C)C(=O)NS(=O)(=O)c1ccc(C#N)cc1 (stereo not given)	-	.	.	.	.	.
COc1ccc(/C(N)=N/OC(=O)CCC2CCCC2)cc1OC	-	-	-	-	-	-
COc1ccc(-c2cc3nc(C)cc(N)n3n2)cc1	-	-	95.3	-	95.7	97.0
CN(C)c1ccc(NC(=O)Nc2ccc3snnc3c2)cc1	-	-	-	-	70	62
O=S(=O)(NC1CCCCC1Nc1ccc(Cl)cc1)c1ccccc1 (stereo not given)	-	-	-	-	-	-
CC(=O)C1=CCC(c2cccs2)N(S(=O)(=O)c2ccc(C)cc2)C1 (stereo not given)	-	.	.	.	.	.
Nc1sccc1C(=O)NCc1ccccc1	-	.	.	.	.	.
CC(=O)c1ccc(OC2(C)CCN(CCOc3ccc(C)cc3)C2)cc1 (stereo not given)	-	.	.	.	.	.
Cc1oc2c(c1C(=O)c1ccc(Cl)cc1)C(=O)C(=O)c1ccccc1-2	113	.	.	.	.	.
O=C(CNc1ccc(F)cc1)c1ccccc1	-	-	-	-	65	-
Cc1nc(NCCOc2ccccc2)sc1C(=O)Nc1ccccc1	-	-	63	-	76	84
CC(C)n1nnnc1C1c2ccccc2C(=O)N1Cc1ccccc1 (stereo not given)	-	.	.	.	.	.
Cc1csc(NC(=O)c2cc3c(s2)-c2ccccc2OC3)n1	-	-	-	-	-	-
COC(=O)COc1ccc(C(c2c(C)[nH][nH]c2=O)c2c(C)[nH][nH]c2=O)cc1	-	-	-	-	-	-
CSc1nc2sc(-c3ccccc3)cc2c(=O)n1N	-	-	93.6	-	94.6	97.9
O=C(O)c1ccc2nc(-c3ccco3)c(-c3ccco3)nc2c1	-	-	-	62	-	-
CCN(CC)S(=O)(=O)c1ccc(C(=O)NCC(=O)NCc2ccc3c(c2)OCO3)cc1	-	.	.	.	.	.
CC1=CC2C(C(O)CC3(C)C2CC(C)C32OCOC23COCO3)C2(C)C/C(=C\O)C(=O)C=C12 (stereo not given)	-	.	.	.	.	.
O=C(c1cnn(-c2ccccc2)c1)c1ccccc1O	-	-	81	-	85	87
C1=CC2c3ccccc3NC(c3ccncc3)C2C1 (stereo not given)	-	-	-	49	-	-
CC1(C)CC2(C)OC2C2(C1)N=NC(=Nc1ccccc1)O2 (stereo not given)	-	.	.	.	.	.
SMILES	SENP8 block-1	UBC13 inh	SENP8 block-2	Apaf-1 inh	SENP6 inh	SENP7 inh
COc1cccc(N=Nc2ccc(O)c3ncccc23)c1	-	-	73	-	77	62
CNC(=S)N=Nc1c(O)[nH]c2ccc(C(C)C)cc12	44	.	.	.	.	.
O=C1C=C(O)c2cccc(O)c2C1=O	45	-	-	44	66	-
O=C1c2cccc(Sc3ccccc3)c2C(=O)c2c(Sc3ccccc3)cccc21	52	-	-	-	-	-
COc1cc(C(=O)N2CCC2(C)C(=O)O)cc(OC)c1OC (stereo not given)	-	.	.	.	.	.
CCOC(=O)NC(=O)/C(C#N)=N\Nc1ccc(Cl)cc1	43	-	-	-	-	-
Cc1noc(C)c1C(=O)OCC(=O)c1ccc[nH]1	-	-	-	-	-	-
O=c1c2c(nc3cc(-c4ccccc4Cl)[nH]n13)CCS2	-	-	77	-	85	-
CC(C)(C)N1C(=O)c2ccccc2NC(=O)C1C(=O)Nc1ccc2c(c1)OCCO2 (stereo not given)	-	.	.	.	.	.
